# Experimental data collected from several papers.
# Target: Activin receptor type-1 (ACVR1, Homo sapiens, UniProt Q04771)
# Sequence (Q04771 21-509, as in one of the studies): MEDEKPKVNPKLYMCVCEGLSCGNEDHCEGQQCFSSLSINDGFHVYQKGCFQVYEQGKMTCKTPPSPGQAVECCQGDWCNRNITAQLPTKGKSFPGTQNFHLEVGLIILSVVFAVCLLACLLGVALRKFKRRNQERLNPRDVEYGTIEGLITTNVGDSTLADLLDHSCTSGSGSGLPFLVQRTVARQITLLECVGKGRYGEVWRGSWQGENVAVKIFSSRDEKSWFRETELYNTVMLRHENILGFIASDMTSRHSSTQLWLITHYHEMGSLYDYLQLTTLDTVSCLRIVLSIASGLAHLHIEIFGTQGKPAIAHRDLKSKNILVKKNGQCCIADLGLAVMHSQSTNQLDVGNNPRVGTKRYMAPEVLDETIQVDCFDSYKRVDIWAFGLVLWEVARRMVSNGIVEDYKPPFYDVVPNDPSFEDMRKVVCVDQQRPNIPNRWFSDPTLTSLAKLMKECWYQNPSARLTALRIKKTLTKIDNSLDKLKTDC
Structure (SMILES),test,setting,measurement,value
Cn1cc(-c2cccc(N3CCc4c(sc5c4CC(C)(C)C5)C3=O)c2CO)cc(Nc2ccncn2)c1=O,"enzyme activity, inhibitor",1 µM,inhibition,-1%
O=c1[nH]c2ccccc2n1C1CCN(Cc2ccc(-c3[nH]c4cc5ncnc5cc4nc3-c3ccccc3)cc2)CC1,cell-free assay,0.5 µM,remaining signal,102%
Nc1ncc(-c2nc(N3CCOCC3)nc(N3CCOCC3)n2)c(C(F)F)n1,"cell-free assay, competition with immobilised ligand",10 µM,remaining binding,83%
COc1ncccc1-c1cnn2ccc(N3CCN(C(=O)OC(C)C)CC3)nc12,"binding, competition with immobilised ligand",1 µM,remaining binding,72%
N#CC1(c2ccccn2)CCN(Cc2cc(C(=O)O)c(=O)n3ccccc23)CC1,"cell-free assay, competition with immobilised ligand",1 µM,remaining binding,96%
Cc1nn(C)cc1-c1nc2c(N3CCN(Cc4ccc(Cl)cc4)CC3)c(Cl)cnc2[nH]1,"binding, competition with immobilised ligand",1 µM,remaining binding,90%
Cn1cncc1[C@](O)(COc1ccc(C#N)cc1-c1ccc(OC(F)(F)F)cc1)c1ccc(C#N)cc1,"cell-free assay, competition with immobilised ligand",1 µM,remaining binding,78%
CC(C)(C)c1cc(C=C(C#N)C#N)cc(Br)c1O,"enzyme activity, inhibitor",0.5 µM,remaining activity,102%
